From ChEMBL document CHEMBL5058577, “EUbOPEN Chemogenomics Library 2 (Multiplex)” (2022)

Tested on: Fibroblast
Assay: Multiplex assay against human fibroblast
Format: toxicity, cell-based
How it was run: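 Cells stained live at seeding with Hoechst33342, BioTracker Green Microtubule Cytoskeleton Dye, MitoTracker Red and Annexin V Alexa Fluor 680 were imaged on a CQ1 microscope at 37°C and 5% CO2 after compound addition. Their classification by CellPathfinder machine-learning gating ran from Hoechst high-intensity objects versus normal cells, to healthy, pyknosed or fragmented nuclei among normal cells, to mitotic or apoptotic among pyknosed cells. Tubulin, mitochondrial-mass and membrane-permeability phenotypes are per cents of healthy-nucleus cells.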

[1] = 12 h, 1 µM, compound concentration 1 uM, replicate 1
[2] = 12 h, 1 µM, compound concentration 1 uM, replicate 2
[3] = 12 h, 10 µM, compound concentration 10 uM, replicate 1
[4] = 12 h, 10 µM, compound concentration 10 uM, replicate 2
[5] = 24 h, 1 µM, compound concentration 1 uM, replicate 1
[6] = 24 h, 1 µM, compound concentration 1 uM, replicate 2
[7] = 24 h, 10 µM, compound concentration 10 uM, replicate 1
[8] = 24 h, 10 µM, compound concentration 10 uM, replicate 2
[9] = 48 h, 1 µM, compound concentration 1 uM, replicate 1
[10] = 48 h, 1 µM, compound concentration 1 uM, replicate 2
[11] = 48 h, 10 µM, compound concentration 10 uM, replicate 1
[12] = 48 h, 10 µM, compound concentration 10 uM, replicate 2

How did the “Population Apoptotic (%)” value [1] turn out when `Cc1cc(-c2ccc3c(c2)CC[C@H]3N2CC3(CCN(C(=O)Cc4cn5cc(C)sc5n4)CC3)C2)ncn1` [PF-5190457] was run?
Its value is 29%.

What about the “Population Fragmented Nuclei (%)” value [1] of the same compound?
The value was 16%.

What about the “Population Healthy Nuclei (%)” value [1] of the same compound?
The value was 71%.

What about the “Population Hoechst High Intensity Objects (%)” value [1] of the same compound?
Its value is 4%.

And the “Population Membrane Permeable-Phenotype (%)” value [1]?
Its value is 1%.

What about the “Population Mitochondria Different-Phenotype (%)” value [1] of the same compound?
Its value is 5%.

What about the “Population Mitotic Cells (%)” value [1] of the same compound?
The value was 70%.

And the “Population Normal (%)” value [1]?
The value was 96%.

And the “Population Pyknosed Nuclei (%)” value [1]?
Its value is 11%.

And the “Population Tubulin-Different-Phenotype (%)” value [1]?
Its value is 24%.

What about the “Total Cell Count” value [1] of the same compound?
The value was 150.

And the “Population Apoptotic (%)” value [2]?
Its value is 30%.

And the “Population Fragmented Nuclei (%)” value [2]?
Its value is 18%.

And the “Population Healthy Nuclei (%)” value [2]?
The value was 46%.

And the “Population Membrane Permeable-Phenotype (%)” value [2]?
Its value is 9%.

And the “Population Mitochondria Different-Phenotype (%)” value [2]?
Its value is 0%.

What about the “Population Normal (%)” value [2] of the same compound?
Its value is 95%.

What about the “Population Pyknosed Nuclei (%)” value [2] of the same compound?
Its value is 34%.

And the “Population Tubulin-Different-Phenotype (%)” value [2]?
Its value is 48%.

What about the “Total Cell Count” value [2] of the same compound?
The value was 121.

And the “Population Apoptotic (%)” value [3]?
The value was 36%.

And the “Population Fragmented Nuclei (%)” value [3]?
Its value is 17%.

And the “Population Healthy Nuclei (%)” value [3]?
Its value is 63%.

And the “Population Hoechst High Intensity Objects (%)” value [3]?
Its value is 4%.

And the “Population Membrane Permeable-Phenotype (%)” value [3]?
The value was 1%.

What about the “Population Mitochondria Different-Phenotype (%)” value [3] of the same compound?
The value was 5%.

What about the “Population Mitotic Cells (%)” value [3] of the same compound?
Its value is 63%.

And the “Population Normal (%)” value [3]?
Its value is 95%.

And the “Population Pyknosed Nuclei (%)” value [3]?
The value was 18%.

And the “Population Tubulin-Different-Phenotype (%)” value [3]?
The value was 38%.

And the “Total Cell Count” value [3]?
The value was 186.

What about the “Population Apoptotic (%)” value [4] of the same compound?
Its value is 45%.

What about the “Population Fragmented Nuclei (%)” value [4] of the same compound?
The value was 20%.

What about the “Population Healthy Nuclei (%)” value [4] of the same compound?
Its value is 55%.

What about the “Population Hoechst High Intensity Objects (%)” value [4] of the same compound?
Its value is 1%.

And the “Population Membrane Permeable-Phenotype (%)” value [4]?
The value was 6%.

What about the “Population Mitochondria Different-Phenotype (%)” value [4] of the same compound?
Its value is 4%.

And the “Population Mitotic Cells (%)” value [4]?
Its value is 54%.

And the “Population Normal (%)” value [4]?
Its value is 98%.

And the “Population Pyknosed Nuclei (%)” value [4]?
The value was 24%.

What about the “Population Tubulin-Different-Phenotype (%)” value [4] of the same compound?
Its value is 56%.

What about the “Total Cell Count” value [4] of the same compound?
Its value is 138.

And the “Population Apoptotic (%)” value [5]?
Its value is 54%.

What about the “Population Fragmented Nuclei (%)” value [5] of the same compound?
Its value is 19%.

And the “Population Healthy Nuclei (%)” value [5]?
Its value is 72%.

What about the “Population Hoechst High Intensity Objects (%)” value [5] of the same compound?
The value was 2%.

What about the “Population Membrane Permeable-Phenotype (%)” value [5] of the same compound?
The value was 1%.

What about the “Population Mitochondria Different-Phenotype (%)” value [5] of the same compound?
Its value is 4%.

And the “Population Mitotic Cells (%)” value [5]?
Its value is 45%.

What about the “Population Normal (%)” value [5] of the same compound?
Its value is 97%.

And the “Population Pyknosed Nuclei (%)” value [5]?
Its value is 7%.

What about the “Population Tubulin-Different-Phenotype (%)” value [5] of the same compound?
The value was 26%.

And the “Total Cell Count” value [5]?
The value was 141.

What about the “Population Apoptotic (%)” value [6] of the same compound?
The value was 15%.

What about the “Population Fragmented Nuclei (%)” value [6] of the same compound?
The value was 23%.

And the “Population Healthy Nuclei (%)” value [6]?
Its value is 43%.

What about the “Population Hoechst High Intensity Objects (%)” value [6] of the same compound?
The value was 3%.

What about the “Population Membrane Permeable-Phenotype (%)” value [6] of the same compound?
Its value is 5%.

And the “Population Mitochondria Different-Phenotype (%)” value [6]?
The value was 5%.

What about the “Population Mitotic Cells (%)” value [6] of the same compound?
The value was 84%.

And the “Population Normal (%)” value [6]?
Its value is 96%.

And the “Population Pyknosed Nuclei (%)” value [6]?
Its value is 32%.

And the “Population Tubulin-Different-Phenotype (%)” value [6]?
Its value is 54%.

What about the “Total Cell Count” value [6] of the same compound?
The value was 126.

What about the “Population Apoptotic (%)” value [7] of the same compound?
Its value is 44%.

And the “Population Fragmented Nuclei (%)” value [7]?
Its value is 19%.

What about the “Population Healthy Nuclei (%)” value [7] of the same compound?
The value was 64%.

What about the “Population Hoechst High Intensity Objects (%)” value [7] of the same compound?
The value was 3%.

And the “Population Membrane Permeable-Phenotype (%)” value [7]?
Its value is 0%.

What about the “Population Mitochondria Different-Phenotype (%)” value [7] of the same compound?
Its value is 6%.

What about the “Population Mitotic Cells (%)” value [7] of the same compound?
The value was 55%.

And the “Population Normal (%)” value [7]?
The value was 96%.

And the “Population Pyknosed Nuclei (%)” value [7]?
The value was 16%.

And the “Population Tubulin-Different-Phenotype (%)” value [7]?
Its value is 37%.

And the “Total Cell Count” value [7]?
Its value is 180.

And the “Population Apoptotic (%)” value [8]?
The value was 53%.

And the “Population Fragmented Nuclei (%)” value [8]?
The value was 25%.

What about the “Population Healthy Nuclei (%)” value [8] of the same compound?
Its value is 49%.

What about the “Population Hoechst High Intensity Objects (%)” value [8] of the same compound?
Its value is 5%.

And the “Population Membrane Permeable-Phenotype (%)” value [8]?
The value was 1%.

What about the “Population Mitochondria Different-Phenotype (%)” value [8] of the same compound?
Its value is 7%.

What about the “Population Mitotic Cells (%)” value [8] of the same compound?
The value was 46%.

What about the “Population Normal (%)” value [8] of the same compound?
Its value is 94%.

What about the “Population Pyknosed Nuclei (%)” value [8] of the same compound?
The value was 25%.

What about the “Population Tubulin-Different-Phenotype (%)” value [8] of the same compound?
Its value is 60%.

What about the “Total Cell Count” value [8] of the same compound?
Its value is 134.

What about the “Population Apoptotic (%)” value [9] of the same compound?
The value was 78%.

And the “Population Fragmented Nuclei (%)” value [9]?
Its value is 30%.

What about the “Population Healthy Nuclei (%)” value [9] of the same compound?
Its value is 59%.

And the “Population Hoechst High Intensity Objects (%)” value [9]?
Its value is 6%.

And the “Population Membrane Permeable-Phenotype (%)” value [9]?
The value was 2%.

And the “Population Mitochondria Different-Phenotype (%)” value [9]?
Its value is 2%.

What about the “Population Mitotic Cells (%)” value [9] of the same compound?
Its value is 21%.

What about the “Population Normal (%)” value [9] of the same compound?
The value was 93%.

And the “Population Pyknosed Nuclei (%)” value [9]?
The value was 9%.

And the “Population Tubulin-Different-Phenotype (%)” value [9]?
The value was 23%.

And the “Total Cell Count” value [9]?
The value was 157.

What about the “Population Apoptotic (%)” value [10] of the same compound?
The value was 34%.

And the “Population Fragmented Nuclei (%)” value [10]?
Its value is 32%.

And the “Population Healthy Nuclei (%)” value [10]?
Its value is 47%.

What about the “Population Hoechst High Intensity Objects (%)” value [10] of the same compound?
Its value is 2%.

And the “Population Membrane Permeable-Phenotype (%)” value [10]?
The value was 14%.

What about the “Population Mitochondria Different-Phenotype (%)” value [10] of the same compound?
Its value is 6%.

What about the “Population Mitotic Cells (%)” value [10] of the same compound?
The value was 65%.

And the “Population Normal (%)” value [10]?
Its value is 97%.

And the “Population Pyknosed Nuclei (%)” value [10]?
Its value is 20%.

What about the “Population Tubulin-Different-Phenotype (%)” value [10] of the same compound?
Its value is 68%.

What about the “Total Cell Count” value [10] of the same compound?
Its value is 132.

And the “Population Apoptotic (%)” value [11]?
Its value is 63%.

What about the “Population Fragmented Nuclei (%)” value [11] of the same compound?
The value was 22%.

And the “Population Healthy Nuclei (%)” value [11]?
Its value is 66%.

And the “Population Hoechst High Intensity Objects (%)” value [11]?
The value was 6%.

What about the “Population Membrane Permeable-Phenotype (%)” value [11] of the same compound?
The value was 0%.

And the “Population Mitochondria Different-Phenotype (%)” value [11]?
The value was 12%.

And the “Population Mitotic Cells (%)” value [11]?
The value was 36%.

And the “Population Normal (%)” value [11]?
Its value is 93%.

What about the “Population Pyknosed Nuclei (%)” value [11] of the same compound?
The value was 10%.

And the “Population Tubulin-Different-Phenotype (%)” value [11]?
Its value is 37%.

And the “Total Cell Count” value [11]?
The value was 192.

What about the “Population Apoptotic (%)” value [12] of the same compound?
Its value is 62%.

And the “Population Fragmented Nuclei (%)” value [12]?
The value was 30%.

What about the “Population Healthy Nuclei (%)” value [12] of the same compound?
Its value is 51%.

What about the “Population Hoechst High Intensity Objects (%)” value [12] of the same compound?
Its value is 1%.

And the “Population Membrane Permeable-Phenotype (%)” value [12]?
The value was 5%.

What about the “Population Mitochondria Different-Phenotype (%)” value [12] of the same compound?
Its value is 14%.

And the “Population Mitotic Cells (%)” value [12]?
Its value is 37%.

And the “Population Normal (%)” value [12]?
Its value is 98%.

What about the “Population Pyknosed Nuclei (%)” value [12] of the same compound?
The value was 18%.

What about the “Population Tubulin-Different-Phenotype (%)” value [12] of the same compound?
Its value is 64%.

What about the “Total Cell Count” value [12] of the same compound?
Its value is 135.
